# Data taken from ChEMBL document CHEMBL2417469, “Synthesis of novel analogs of 2-pyrazoline obtained from [(7-chloroquinolin-4-yl)amino]chalcones and hydrazine as potential antitumor and antimalarial agents” (Eur J Med Chem, 2013).
# Columns and labels:
# Format in all cases: functional
# [1] = system: RXF 393; assay: Cytotoxicity against human RXF393 cells after 48 hrs by SRB assay; details: RXF 393, 48 h
# Method in brief: (§1)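 NCI 60-cell-line screen. Cells preincubated 24 h at 37 °C, 5% CO2; time-zero plates TCA-fixed. Compounds dissolved in DMSO and tested at five concentrations (100, 10, 1.0, 0.1, 0.01 µM) for 48 h continuous exposure. Adherent cells fixed with cold TCA (10% final), then SRB stained; absorbance at 515 nm. GI50, TGI and LC50 calculated from growth relative to time-zero and untreated controls.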
# [2] = system: HOP-92; assay: Cytotoxicity against human HOP92 cells after 48 hrs by SRB assay; details: HOP-92, 48 h; method in brief: as §1
# [3] = system: UACC-257; assay: Cytotoxicity against human UACC257 cells after 48 hrs by SRB assay; details: UACC-257, 48 h
# Method in brief: (§2)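 NCI 60-cell screen. Cells grew 24 h (37 °C, 5% CO2) before compound was added. Compounds were in DMSO and diluted in medium with gentamicin, then tested at five levels (100, 10, 1.0, 0.1, 0.01 µM) with 48 h continuous exposure. Adherent cells were fixed with TCA (10% final) and stained with 0.4% SRB, absorbance read at 515 nm. A time-zero plate was included. LC50 is the concentration giving 50% loss of protein relative to time zero.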
# [4] = system: T47D; assay: Cytotoxicity against human T47D cells after 48 hrs by SRB assay; method in brief: as §2
# [5] = system: HCC 2998; assay: Cytotoxicity against human HCC2998 cells after 48 hrs by SRB assay; details: HCC 2998, 48 h; method in brief: as §1
# [6] = system: OVCAR-4; assay: Cytotoxicity against human OVCAR4 cells after 48 hrs by SRB assay; details: OVCAR-4, 48 h; method in brief: as §1
# [7] = system: SNB-75; assay: Cytotoxicity against human SNB75 cells after 48 hrs by SRB assay; details: SNB-75, 48 h; method in brief: as §2
# [8] = system: UACC-62; assay: Cytotoxicity against human UACC62 cells after 48 hrs by SRB assay; details: UACC-62, 48 h; for CC50: read-out: LC50 (the source's name); method in brief: as §2
# [9] = system: UO-31; assay: Cytotoxicity against human UO31 cells after 48 hrs by SRB assay; details: UO-31, 48 h; method in brief: as §2
# [10] = system: ACHN; assay: Cytotoxicity against human ACHN cells after 48 hrs by SRB assay; details: for CC50: read-out: LC50 (the source's name); method in brief: as §1
# [11] = system: CCRF-CEM; assay: Cytotoxicity against human CCRF-CEM cells after 48 hrs by SRB assay; method in brief: as §1
# [12] = system: Plasmodium falciparum; assay: Antimalarial activity against Plasmodium falciparum NF54 infected in human serum at 20 ug/ml after 48 hrs by fluorometric method
# Method in brief: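 Asynchronous P. falciparum NF54 at 1.5–2% parasitemia, 5% hematocrit in RPMI with 10% human serum, exposed 48 h at 37 °C under 90% N2/5% CO2/5% O2 at the stated concentration; parasite DNA stained with ethidium bromide after proteinase K lysis; viability % = (Flu treated − medium)/(Flu untreated − medium) ×100; triplicate.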
# [13] = system: Hs-578T; assay: Cytotoxicity against human Hs578T cells after 48 hrs by SRB assay; method in brief: as §1
# [14] = system: MDA-MB-435; assay: Cytotoxicity against human MDA-MB-435 cells after 48 hrs by SRB assay; details: MDA-MB-435, 48 h; method in brief: as §1
# [15] = system: NCI-H226; assay: Cytotoxicity against human NCI-H226 cells after 48 hrs by SRB assay; details: NCI-H226, 48 h; method in brief: as §1
# [16] = system: NCI-H23; assay: Cytotoxicity against human NCI-H23 cells after 48 hrs by SRB assay; details: NCI-H23, 48 h; for CC50: read-out: LC50 (the source's name); method in brief: as §1
# [17] = system: SF-268; assay: Cytotoxicity against human SF268 cells after 48 hrs by SRB assay; details: SF-268, 48 h; method in brief: as §1
# [18] = system: TK-10; assay: Cytotoxicity against human TK10 cells after 48 hrs by SRB assay; details: TK-10, 48 h; method in brief: as §2
# [19] = system: DU-145; assay: Cytotoxicity against human DU145 cells after 48 hrs by SRB assay; details: DU-145, 48 h; method in brief: as §1
# [20] = system: NCI-H460; assay: Cytotoxicity against human NCI-H460 cells after 48 hrs by SRB assay; details: NCI-H460, 48 h; method in brief: as §1
# [21] = system: SF-539; assay: Cytotoxicity against human SF539 cells after 48 hrs by SRB assay; details: SF-539, 48 h; for CC50: read-out: LC50 (the source's name); method in brief: as §1
# [22] = system: A549; assay: Cytotoxicity against human A549/ATCC cells after 48 hrs by SRB assay; details: A549, 48 h; for CC50: read-out: LC50 (the source's name); method in brief: as §1
# [23] = system: RPMI-8226; assay: Cytotoxicity against human RPMI8226 cells after 48 hrs by SRB assay; details: RPMI-8226, 48 h; method in brief: as §1
# [24] = Cytotoxicity against human EKVX cells after 48 hrs by SRB assay; method in brief: as §1
# [25] = system: SN12C; assay: Cytotoxicity against human SN12C cells after 48 hrs by SRB assay; method in brief: as §1
# [26] = system: MCF7; assay: Cytotoxicity against human MCF7 cells after 48 hrs by SRB assay; details: MCF7, 48 h; for CC50: read-out: LC50 (the source's name); method in brief: as §1
# [27] = system: SW-620; assay: Cytotoxicity against human SW620 cells after 48 hrs by SRB assay; details: SW-620, 48 h; method in brief: as §2
# [28] = system: HOP-62; assay: Cytotoxicity against human HOP62 cells after 48 hrs by SRB assay; details: HOP-62, 48 h; method in brief: as §1
# [29] = system: MDA-MB-231; assay: Cytotoxicity against human MDA-MB-231 cells after 48 hrs by SRB assay; details: MDA-MB-231, 48 h; method in brief: as §1
# [30] = system: OVCAR-5; assay: Cytotoxicity against human OVCAR5 cells after 48 hrs by SRB assay; details: OVCAR-5, 48 h; method in brief: as §1
# [31] = system: HL-60(TB); assay: Cytotoxicity against human HL-60(TB) cells after 48 hrs by SRB assay; details: HL-60, 48 h; method in brief: as §1
# [32] = system: OVCAR-3; assay: Cytotoxicity against human OVCAR3 cells after 48 hrs by SRB assay; details: OVCAR-3, 48 h; method in brief: as §1
# [33] = system: SNB-19; assay: Cytotoxicity against human SNB19 cells after 48 hrs by SRB assay; details: SNB-19, 48 h; method in brief: as §2
# [34] = system: NCI-H522; assay: Cytotoxicity against human NCI-H522 cells after 48 hrs by SRB assay; details: NCI-H522, 48 h; method in brief: as §1
# [35] = read-out: LC50 (the source's name)
structure (smiles),measurement,setting,value
COc1ccc(C2CC(c3ccc(Nc4ccnc5cc(Cl)ccc45)cc3)=NN2C=O)cc1 (centres undefined),GI50,[1],11.6 µM
same,LC50 (concentration killing 50% of cells),[1],> 100 µM
same,LC50 (concentration killing 50% of cells),[2],> 100 µM
same,GI50,[3],4.39 µM
same,LC50,[3],> 100 µM
same,GI50,[4],1.38 µM
same,LC50 (concentration giving 50% cell kill relative to time zero),[4],> 100 µM
same,GI50,[5],18.1 µM
same,LC50,[5],> 100 µM
same,GI50,[6],13.4 µM
same,LC50,[6],> 100 µM
same,GI50,[7],> 100 µM
same,LC50 (50% net cell kill),[7],> 100 µM
same,GI50,[8],5.99 µM
same,CC50,[8],> 100 µM
same,GI50,[9],19.7 µM
same,LC50,[9],> 100 µM
same,GI50,[10],7.02 µM
same,CC50,[10],> 100 µM
same,GI50,[11],2.71 µM
same,LC50 (concentration killing 50% of cells relative to time zero),[11],> 100 µM
same,inhibition at 20 µg/mL,[12],0%
same,GI50,[13],> 100 µM
same,LC50 (50% net cell kill),[13],> 100 µM
same,GI50,[14],1.72 µM
same,LC50,[14],> 100 µM
same,GI50,[15],> 100 µM
same,LC50 (50% lethal concentration),[15],> 100 µM
same,GI50,[16],5.06 µM
same,CC50,[16],> 100 µM
same,GI50,[17],> 100 µM
same,LC50,[17],> 100 µM
same,GI50,[18],20.9 µM
same,LC50 (concentration giving 50% cell loss vs time zero),[18],> 100 µM
same,GI50,[19],38 µM
same,LC50 (concentration killing 50% of cells),[19],> 100 µM
same,GI50,[20],> 100 µM
same,LC50,[20],> 100 µM
same,GI50,[21],> 100 µM
same,CC50,[21],> 100 µM
same,GI50,[22],50.3 µM
same,CC50,[22],> 100 µM
same,GI50,[23],2.71 µM
same,LC50 (concentration killing 50% of cells),[23],> 100 µM
same,GI50,[24],> 100 µM
same,LC50,[24],> 100 µM
same,GI50,[25],12.6 µM
same,LC50 (50% net cell kill relative to time zero),[25],> 100 µM
same,GI50,[26],8.78 µM
same,CC50,[26],> 100 µM
same,GI50,[27],35.8 µM
same,LC50,[27],> 100 µM
same,GI50,[28],43.7 µM
same,LC50 (50% lethal concentration),[28],> 100 µM
same,GI50,[29],20.1 µM
same,LC50 (concentration killing 50% of cells present at time zero),[29],> 100 µM
same,GI50,[30],> 100 µM
same,LC50,[30],> 100 µM
same,GI50,[31],2.23 µM
same,CC50,[31]; [35],> 100 µM
same,GI50,[32],14.5 µM
same,LC50,[32],> 100 µM
same,GI50,[33],5.65 µM
same,LC50,[33],> 100 µM
COc1cccc2c1C(=O)c1c(O)c3c(c(O)c1C2=O)C[C@@](O)(C(=O)CO)C[C@@H]3O[C@H]1C[C@H](N)[C@H](O)[C@H](C)O1 [DOXORUBICIN],GI50,[1],0.1 µM
same,GI50,[2],0.1 µM
same,GI50,[3],0.14 µM
same,GI50,[4],0.06 µM
same,GI50,[5],0.26 µM
same,GI50,[6],0.37 µM
same,GI50,[7],0.07 µM
same,GI50,[34],0.03 µM
same,CC50,[34]; [35],2.8 µM
same,GI50,[8],0.12 µM
same,CC50,[8],0.74 µM
same,GI50,[9],0.49 µM
same,GI50,[10],0.08 µM
same,CC50,[10],100 µM
same,GI50,[11],0.08 µM
same,GI50,[13],0.33 µM
same,GI50,[14],0.25 µM
same,GI50,[15],0.05 µM
same,GI50,[16],0.15 µM
same,CC50,[16],13.2 µM
same,GI50,[17],0.1 µM
same,GI50,[18],0.18 µM
same,GI50,[19],0.11 µM
same,GI50,[20],0.02 µM
same,GI50,[21],0.12 µM
same,CC50,[21],27.2 µM
same,GI50,[22],0.06 µM
same,CC50,[22],100 µM
same,GI50,[23],0.08 µM
same,GI50,[24],0.41 µM
same,GI50,[25],0.07 µM
same,GI50,[26],0.03 µM
same,CC50,[26],51.3 µM
same,GI50,[27],0.09 µM
same,GI50,[28],0.07 µM
same,GI50,[29],0.51 µM
same,GI50,[30],0.41 µM
same,GI50,[31],0.12 µM
same,GI50,[32],0.39 µM
same,GI50,[33],0.04 µM
